58 compounds from PubChem BioAssay AID463079 (The Scripps Research Institute Molecular Screening Center, 2010) can be followed below.

Hit rate of the full screen: of about 330,000 compounds, about 2,000 (0.61%) were called active. Many of the other results were omitted from the sample, so actives are more common in it than they were. Values without a mark were called inactive.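 Rule for the calls: active = inhibition above that plate's mean sample inhibition plus 3 SD (cut at about 26% in these data); inactive = the rest.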

By inhibition is commonly meant the relative decrease from the control value, in per cent.

A short description of this assay: ATP-evoked calcium signal inhibitors, parental CHO, primary screen, counter-screen for OX1R antagonist project, cell-based, fluorescence, Fluo-8 calcium dye (AID 463079).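 Note: 0% = ATP-challenged DMSO wells and 100% = DMSO wells without ATP.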 The following applies: parental CHO-K1, ATP-induced calcium, Fluo-8 fluorescence; at 5.6 µM; hits give high values. The method, boiled down:
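Measured by: calcium-sensitive Fluo-8 fluorescence / Test system: CHO parental line / Controls: ATP-challenged DMSO wells low, unchallenged DMSO wells high / Measure: % inhibition / Compound: single nominal dose of 5.6 µM per compound / Replicates: single well per compound, no replicates / Reagent: ATP as calcium-mobilizing challenge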
On the technique in general: Counterscreens check selectivity or assay interference.
In the case of `CCCCCCCCCCOC(=O)Cn1c(COc2ccc(C)cc2)[n+](C)c2ccccc21`, the inhibition is 78.8% (active). For the compound `Cc1nn(C)cc1C(=O)c1ccccc1`, the inhibition is -6.65%.

For the compound `COc1ccc(C(=O)NC2CCCc3c2cnn3-c2cccc(C)c2C)c(OC)n1` (stereo not drawn), the inhibition is 40.4% (active). For `CCOC(=O)Cn1c(=O)oc2cc(S(=O)(=O)N(C)Cc3ccco3)ccc21`, the inhibition was 4.07%.

Regarding `Cn1nccc1CNC(=O)c1ccnn1C`, the inhibition was 7.66%. For the compound `CCOC(=O)N1CCC(=NNC(N)=O)CC1`, the inhibition was -14.6%. With `CC(=O)c1c(C)oc2ccc(NS(=O)(=O)c3ccccc3)cc12`, the inhibition was -0.19%. Then `C/C(=N/NC(=O)CC(=O)N/N=C(\C)c1ccc([N+](=O)[O-])cc1)c1ccc([N+](=O)[O-])cc1`, with -3.47%.

Turning to `COc1ccc(CCNC(=O)CN(C)S(=O)(=O)c2ccc3nc(C)sc3c2)cc1OC`, the inhibition is -5.92%. Regarding `COc1ccc(S(=O)(=O)NCCCCOc2ccc(Cl)cc2)cc1`, the inhibition is 62.1% (active). In the case of `CCOC(=O)N1CCN(C(=O)c2ccc(S(=O)(=O)Nc3cccc(C(F)(F)F)c3)cc2)CC1`, the inhibition is 10.1%. Consider `CSc1nsc(NC(=O)Nc2ccccc2)n1`, for which the inhibition was 18.8%.

As to `O=C(N/C(=C\c1ccc(F)cc1)C(=O)N1CCCCCC1)c1ccccc1`, the inhibition was -14%. On to `Cc1nc(-c2ccc(F)cc2)c(CC(=O)Nc2cccc(S(=O)(=O)N3CCOCC3)c2)s1`, for which the inhibition was -17.7%.

`COc1cccc(-c2coc3cc4oc(=O)c(CC(=O)O)c(C)c4cc23)c1`: the inhibition was 1.98%. Regarding `CCCc1nnc(SCC(=O)Nc2ccc(C(=O)OCC)cc2)o1`, the inhibition was -6.7%. Consider `CC(C)(C)OC(=O)NCCCCCNC(=O)c1nc[nH]c1C(=O)NCc1ccccc1`, for which the inhibition is -30.4%.

As for `CCOC(=O)N1CCN(C(=O)C2CCN(Cc3ccc(OC)cc3OC)CC2)CC1`, the inhibition is -15.1%.

In the case of `CC(=O)c1c(C)[nH]c(C(=O)COC(=O)c2cccc(S(=O)(=O)N(C)c3ccccc3)c2)c1C`, the inhibition is 74.8% (active). Then `O=C(N/C(=C\c1ccc(O)cc1)C(=O)N1CCCCC1)c1ccccc1`, with -2.82%; and `O=C(Nc1cccc(F)c1)N1C2CCC1CC(O)(c1cccnc1)C2` (stereo not drawn), with -8.22%. Then `CCC(=C/c1sc2ccc3ccccc3c2[n+]1C)/C=C1\Sc2ccc3ccccc3c2N1C`, with 79.9% (active); and `CC(=O)c1c(C)[nH]c(C(=O)COC(=O)c2cccs2)c1C`, with -6.37%; and `COc1cccc(CNc2nc(C(F)(F)F)nc3ccccc23)c1`, with -21.9%. With `COc1cc(OC)cc(-c2cc3ccc(F)cc3cn2)c1`, the inhibition was -22.7%.

With `COc1ccc(-c2noc(CN(C)S(=O)(=O)c3ccc(C)cc3)n2)cc1`, the inhibition was 38.9% (active). In the case of `N#C/C(=C/c1ccc(Cl)cc1)NC(=O)c1ccccc1`, the inhibition was 50.3% (active). The value for `CNS(=O)(=O)c1ccc(C(=O)NCC(=O)NCCc2ccc3c(c2)OCCO3)cc1` was -17.8%; that for `COc1ccc(-c2cnc(SCCNC(=O)c3ccc4c(c3)OCO4)[nH]2)cc1` was -9.72%; that for `COC(=O)c1sc(-c2ccc(C(C)(C)C)cc2)cc1NC(=O)/C=C/C(=O)O` was 38.8% (active). The value for `Cc1cccc(-c2nc3c(c(SCC(=O)N4CCOCC4)n2)CCCC3)c1` was -8.39%; that for `Cc1ccc(S(=O)(=O)NC(=O)Nc2nc(-c3ccc(F)c(F)c3)cs2)cc1` was 13.3%; that for `COc1cc(OC)c2c(-c3cccc(-c4cccc(N)c4)c3)cc(=O)oc2c1` was -15.7%. Take `CC(C)OCCCNc1ncnc2c1[nH]c1ccc(F)cc12`: the inhibition was 58.6% (active).

Regarding `Cc1ccccc1OCC(=O)Nc1ccc(N2CCN(C(=O)C(C)C)CC2)c(Cl)c1`, the inhibition was 29.7% (active). As to `N#C/C(=C\c1ccccc1)c1n[nH]c(Cn2cncn2)n1`, the inhibition was -15.2%. For the compound `Cc1n[nH]c(C)c1S(=O)(=O)N1CCCC(C(=O)NCC2COc3ccccc3O2)C1` (stereo not drawn), the inhibition is -6.84%. Consider `COc1cccc(CC(=O)Nc2nc(-c3ccc(OC)c(OC)c3)cs2)c1`, for which the inhibition is 50.6% (active).

For `O=C(/C=C(O)/C=C/c1ccc(O)cc1)/C=C/c1ccc(O)cc1`, the inhibition is 44.2% (active). On to `COc1cc(C(=O)N2CCN(C/C=C/c3ccccc3)CC2)cc(OC)c1C`, for which the inhibition was -10.8%. `CC(=O)c1c(C)[nH]c(C(=O)COc2ccc3c(C)cc(=O)oc3c2)c1C`: the inhibition was 1.48%. Take `CCOC(=O)C(Sc1ncc(C#N)c(N)n1)C(C)C` (stereo not drawn): the inhibition is -2.34%.

For the compound `Cc1cc(N=Nc2ccc3ccccc3c2)ccc1O`, the inhibition was 14.3%. With `Cc1cc(C)c(-c2c(O)c3ccccc3n(C)c2=O)c(C)c1`, the inhibition is -6.96%. Then `COc1ccc(-c2noc(CCC(=O)N3CCN(c4cccc(C)c4)CC3)n2)cc1`, with -7.6%. In the case of `COc1ccc(NC(=O)CC2C(=O)OCC3CCCCN32)cc1Cl` (stereo not drawn), the inhibition was -17.2%.

On to `CCOc1ccc(NS(=O)(=O)c2ccc(C)c(C(N)=O)c2)cc1`, for which the inhibition was -5.42%. `O=C(c1ccccc1Cl)N(Cc1ccccc1F)N1C(=O)CCCC1=O`: the inhibition was 6.42%.

For `Cc1c(Cl)cccc1NC(=S)N(Cc1ccccc1)Cc1cccnc1`, the inhibition is -0.95%. As for `O=C(NCC1CCCO1)/C(=C/c1ccc(Cl)cc1)NC(=O)c1ccccc1` (stereo not drawn), the inhibition was -2.9%. Take `O=C(Nc1ccc2ccccc2c1)Nc1ccc2snnc2c1`: the inhibition is 55.2% (active). On to `Cc1cc2oc(=O)cc(-c3ccccc3)c2c(C)c1-c1ccc(OC(F)(F)F)cc1`, for which the inhibition was -24%. Take `NC(=O)c1ccc(-c2csnn2)cc1`: the inhibition is -15.6%. Turning to `COc1ccccc1NC(=O)/C=C/C(N)=O`, the inhibition was -0.46%.

Regarding `Cc1ccc(S(=O)(=O)N(Cc2cc3ccccc3[nH]c2=O)CC2CCCO2)cc1` (stereo not drawn), the inhibition was -27.8%. On to `CCOC(=O)C1=C(C)N(C[C@@H]2CC[C@@H](Cc3ccc(-c4ccccc4)cc3)O2)C(=O)NC1c1ccc([N+](=O)[O-])cc1` (stereo partly drawn), for which the inhibition is -13.7%. Turning to `Fc1ccccc1COc1cccc2cccnc12`, the inhibition was -22.9%.

On to `O=C(CSc1ncn[nH]1)Nc1nsc(-c2ccccc2)n1`, for which the inhibition was 0.25%.
